In ChEMBL document CHEMBL1145178, “Exploring the role of different drug transport routes in permeability screening” (J Med Chem, 2005):
Where a SMILES comes first, the peptide text is derived from it.

Experiments:
[1] = Permeability Coefficient in 2/4/A1 cell model; assay type: ADME, cell-based, Homo sapiens
[2] = Permeability Coefficient in hexadecane membranes model; assay type: ADME, cell membranes; details: not told
In short: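 Hexadecane (5% v/v in hexane) was loaded onto 0.4 µm polycarbonate filters, and the hexane was evaporated for ≥1 h at RT. Drug in HBSS/25 mM HEPES pH 7.4 was placed donor side, with pH 7.4 buffer receiver side, at 37°C and 500 rpm stirring. Receiver sampled over 10–120 min.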

[3] = Fraction absorbed in human intestine after oral administration compound was measured; assay type: ADME, tissue-based
[4] = Permeability Coefficient in Caco-2 cell culture model; assay type: ADME, cell-based; details: human

Compound | Papp [1] [×10⁻⁶ cm/s] | Papp [2] [×10⁻⁶ cm/s] | Fa [3] [%] | Papp [4] [×10⁻⁶ cm/s] | Papp (Homo sapiens) [cm/s · 10E6]
C=CCc1ccccc1OCC(O)CNC(C)C (configuration not stated) [ALPRENOLOL] | 290 | 160 |  |  | 
CN1CC(=O)NC1=N [CREATININE] | 21 | 0.12 | 70 | 1.2 | 
Cc1cc(=O)n(-c2ccccc2)n1C [ANTIPYRINE] | 250 | 11 |  |  | 
Nc1nc(O)c2ncn(COC(CO)CO)c2n1 [GANCICLOVIR] |  |  | 5 |  | 
O=C(O)c1cc(/N=N/c2ccc(S(=O)(=O)Nc3ccccn3)cc2)ccc1O [SULFASALAZINE] | 9.6 |  | 12 |  | 0.028
CC(C)(C)NCC(O)COc1cccc2c1C[C@H](O)[C@H](O)C2 (some centres not stated) [NADOLOL] | 14 | 0.032 | 30 | 0.28 | 
OC[C@H]1O[C@@H](O[C@@H]2[C@@H](CO)O[C@](O)(CO)[C@H]2O)[C@H](O)[C@@H](O)[C@H]1O [LACTULOSE] | 8.9 | 0.081 | 1 |  | 
Cc1ccccc1N1C(=O)c2cc(S(N)(=O)=O)c(Cl)cc2NC1C (configuration not stated) [METOLAZONE] | 14 | 1.1 | 64 | 4.3 | 
CCN1CCCC1CNC(=O)c1cc(S(N)(=O)=O)ccc1OC (configuration not stated) [SULPIRIDE] | 11 |  | 30 |  | 
CC(C)[C@H](N)C(=O)OCCOCn1cnc2c(=O)[nH]c(N)nc21 [VALACYCLOVIR] | 35 | 0.39 | 36 | 2.3 | 
O=C(O)P(=O)(O)O [FOSCARNET] | 9.5 | 0.36 | 17 | 0.043 | 
O=P(O)(O)C(Cl)(Cl)P(=O)(O)O [CLODRONIC ACID] | 4.5 | 12 | 3 | 0.059 | 
OC[C@@H](O)[C@@H](O)[C@H](O)[C@H](O)CO [MANNITOL] | 11 | 0.17 |  |  | 
COCCc1ccc(OCC(O)CNC(C)C)cc1 (configuration not stated) [METOPROLOL] | 190 | 8.6 |  |  | 
CC(C)NCC(O)COc1cccc2ccccc12 (configuration not stated) [PROPRANOLOL] | 240 | 58 | 100 | 204 | 
O=C1c2c(O)ccc(O)c2C(=O)c2c(NCCNCCO)ccc(NCCNCCO)c21 [MITOXANTRONE] | 7.3 | 0.74 |  | 2.3 | 
Nc1nc(=O)c2ncn([C@@H]3C[C@H](CO)[C@H]3CO)c2[nH]1 [LOBUCAVIR] | 14 | 0.057 | 50 | 0.88 | 
CC(C)NCC(O)COc1cccc2[nH]ccc12 (configuration not stated) [PINDOLOL] | 67 | 0.73 |  |  | 
O=c1[nH]cnc2c1ncn2[C@H]1CC[C@@H](CO)O1 [DIDANOSINE] | 14 | 0.099 | 42 | 0.25 | 
Nc1nc2c(ncn2COCCO)c(=O)[nH]1 [ACYCLOVIR] | 8.2 |  | 19 | 0.38 | 0.034
C[C@H]1O[C@@H](O[C@H]2[C@@H](O)C[C@H](O[C@H]3[C@@H](O)C[C@H](O[C@H]4CC[C@@]5(C)[C@H](CC[C@@H]6[C@@H]5C[C@@H](O)[C@]5(C)[C@@H](C7=CC(=O)OC7)CC[C@]65O)C4)O[C@@H]3C)O[C@@H]2C)C[C@H](O)[C@@H]1O [DIGOXIN] | 6.7 | 0.12 | 81 | 1.3 | 
CN(Cc1cnc2nc(N)nc(N)c2n1)c1ccc(C(=O)NC(CCC(=O)O)C(=O)O)cc1 (single isomer, unassigned) [METHOTREXATE] | 5.2 | 0.02 | 59 | 0.03 | 
CC(C)(C)NCC(O)c1cc(O)cc(O)c1 (configuration not stated) [TERBUTALINE] | 41 | 0.96 | 73 | 0.23 | 
OC[C@H]1O[C@H](OC[C@H]2O[C@H](O[C@]3(CO)O[C@H](CO)[C@@H](O)[C@@H]3O)[C@H](O)[C@@H](O)[C@@H]2O)[C@H](O)[C@@H](O)[C@H]1O [RAFFINOSE] | 5.9 | 0.051 | 0 |  | 
CN(C)C(=N)N=C(N)N [METFORMIN] | 20 | 0.51 |  | 0.66 | 
O=C(O)c1cc(/N=N/c2ccc(O)c(C(=O)O)c2)ccc1O [OLSALAZINE] | 4.5 | 12 | 3 | 0.05 | 
CN/C(=N/CCSCc1nc[nH]c1C)NC#N [CIMETIDINE] | 39 | 0.085 | 80 | 0.67 | 
CN(CC(=O)O)C(=O)CN [GLYCYLSARCOSINE] (HELM PEPTIDE1{G.[Sar]}$$$$V2.0) | 11 | 0.25 | 100 | 0.5 | 
